Test results as given in ChEMBL document CHEMBL1134611, “Agonist activity at the kinin B1 receptor: structural requirements of the central tetrapeptide” (J Med Chem, 2001).
The source made the active and inactive calls. The calls are words filed in the database; no cut-off is given here. Numbered stars: 1 amine (or outer) side, 2 acyl side, 3 side chain; on linkers, the order of the positions; unused ones are H or OH. Square brackets hold non-standard residues; d marks the D form. Peptide text beside a SMILES is read from it. X2 = O=C(C1(N[*:1])CCCCCCCCCCC1)[*:2]; X1 = O=C(C1(N[*:1])CCCCCCCC1)[*:2]; 12Ado = NCCCCCCCCCCCC(=O)O; Ac8c = NC1(C(=O)O)CCCCCCC1; Ac7c = NC1(C(=O)O)CCCCCC1; Ac6c = NC1(C(=O)O)CCCCC1

Target: T1, B1 bradykinin receptor (Rattus norvegicus) (UniProt P97583)
T1 sequence (whole entry): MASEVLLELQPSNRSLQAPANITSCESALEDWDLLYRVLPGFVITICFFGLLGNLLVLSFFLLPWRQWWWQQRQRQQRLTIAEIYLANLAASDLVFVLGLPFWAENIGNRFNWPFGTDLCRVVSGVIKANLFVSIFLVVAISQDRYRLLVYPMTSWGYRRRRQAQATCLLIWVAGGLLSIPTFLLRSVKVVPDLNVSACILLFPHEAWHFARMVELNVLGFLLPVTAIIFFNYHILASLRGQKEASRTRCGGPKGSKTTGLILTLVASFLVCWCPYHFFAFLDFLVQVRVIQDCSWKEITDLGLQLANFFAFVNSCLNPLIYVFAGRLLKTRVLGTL
Assay: Agonistic activity against Bradykinin receptor B1 of rat ileum longitudinal smooth muscle
Format: functional, tissue-based
Summary of the method: (§1)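 Rat ileum longitudinal muscle-myenteric plexus strips in oxygenated (95% O2, 5% CO2) Krebs' solution with indomethacin and guanethidine (3 µM each), chlorpheniramine and atropine (1 µM each). Cumulative concentration-response curves of contraction, run with thiorphan, bestatin and captopril (1 µM each). pD2 = -log molar agonist concentration giving 50% of maximal effect; mean ± SEM, 4-10 experiments.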

| pD2 | Molecule |
| --- | --- |
| 5.7 | NCCCC[C@H](N)C(=O)N[C@@H](CCCN=C(N)N)C(=O)NCC(=O)NC1(C(=O)NCC(=O)N[C@@H](CO)C(=O)N2CCC[C@H]2C(=O)N[C@@H](Cc2ccccc2)C(=O)O)CCCCCCC1 (H-KRG[Ac8c]GSPF-OH) |
| 6 | NCCCC[C@H](N)C(=O)N[C@@H](CCCN=C(N)N)C(=O)NCCCCCCCCCCCC(=O)N[C@@H](CO)C(=O)N1CCC[C@H]1C(=O)N[C@@H](Cc1ccccc1)C(=O)O (H-KR[12Ado]SPF-OH) |
| 5.4 | NCCCC[C@H](N)C(=O)N[C@@H](CCCN=C(N)N)C(=O)NCC(=O)NC1(C(=O)NCC(=O)N[C@@H](CO)C(=O)N2CCC[C@H]2C(=O)N[C@@H](Cc2ccccc2)C(=O)O)CCCCCCCC1 (H-KRG[X1]GSPF-OH) |
| 5.5 | NCCCC[C@H](N)C(=O)N[C@@H](CCCN=C(N)N)C(=O)NCC(=O)NC1(C(=O)NCC(=O)N[C@@H](CO)C(=O)N2CCC[C@H]2C(=O)N[C@@H](Cc2ccccc2)C(=O)O)CCCCCCCCCCC1 (H-KRG[X2]GSPF-OH) |
| 5.4 | NCCCC[C@H](N)C(=O)N[C@@H](CCCN=C(N)N)C(=O)NCC(=O)NC1(C(=O)NCC(=O)N[C@@H](CO)C(=O)N2CCC[C@H]2C(=O)N[C@@H](Cc2ccccc2)C(=O)O)CCCCCC1 (H-KRG[Ac7c]GSPF-OH) |
| 5.1 | NCCCC[C@H](N)C(=O)N[C@@H](CCCN=C(N)N)C(=O)NCC(=O)NC1(C(=O)NCC(=O)N[C@@H](CO)C(=O)N2CCC[C@H]2C(=O)N[C@@H](Cc2ccccc2)C(=O)O)CCCCC1 (H-KRG[Ac6c]GSPF-OH) |

Target: T1, B1 bradykinin receptor (Rattus norvegicus)
Assay: Agonistic activity against Bradykinin receptor B1 of rat ileum longitudinal smooth muscle; Inactive
Format: functional, tissue-based
Summary of the method: as §1

| IA | Molecule |
| --- | --- |
| inactive | NCCCC[C@H](N)C(=O)N[C@@H](CCCN=C(N)N)C(=O)NC1(C(=O)N[C@@H](CO)C(=O)N2CCC[C@H]2C(=O)N[C@@H](Cc2ccccc2)C(=O)O)CCCCCC1 (H-KR[Ac7c]SPF-OH) |
| inactive | H-KRGGGSPF-OH |
